Data from ChEMBL document CHEMBL1122568, “Synthesis and anticonvulsant activity of some substituted lactams and amides” (J Med Chem, 1984).

How the values were obtained:
Mus sp. [1] = experiment: Anticonvulsant activity was evaluated by maximal electroshock induced convulsion test and was determined 30 min after subcutaneous administration; assay type: functional
Mus sp. [2] = experiment: (§1) Anticonvulsant activity was evaluated by rotarod toxicity test and was determined 30 min after subcutaneous administration; assay type: organism-based; details: in vivo, sc, 0.5 h
Mus sp. [3] = experiment: Anticonvulsant activity was evaluated by metrazole-induced convulsion test and was determined 30 min after subcutaneous administration; assay type: functional
Procedure, shortened: (§2)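 Secondary evaluation in mice. Compound was given intraperitoneally in 30% polyethylene glycol 400. Median effective dose (ED50) was determined against maximal electroshock (MES) or subcutaneous Metrazol (scMet) convulsions. Median toxic dose (TD50) was determined by the rotorod test. All were read 30 min after dosing.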

Mus sp. [4] = experiment: Number of animals protected out of 1 was evaluated by maximal electroshock induced convulsion test at 30 min after subcutaneous administration of >300 mg/kg; assay type: functional
Procedure, shortened: (§3)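 Preliminary screen in small groups of mice (1-4) at 30, 100 and 300 mg/kg. Protection against MES or scMet convulsions, or rotorod toxicity, was scored at 30 min and 4 h after dosing. The smallest dose giving activity was recorded for each test.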

Mus musculus [5] = experiment: Number of animals protected out of 1 was evaluated by rotarod toxicity test and was determined 30 min t 30 min after subcutaneous administration of >300 mg/kg; assay type: functional
Mus musculus [6] = experiment: Number of animal protected out of 1 was evaluated by metrazole-induced convulsion test at 30 min after subcutaneous administration of >300 mg/kg; assay type: functional; procedure, shortened: as §3
Mus musculus [7] = experiment: Number of animal protected out of 4 was evaluated by metrazole-induced convulsion test at 30 min after subcutaneous administration of >300 mg/kg; assay type: functional; procedure, shortened: as §3
Mus sp. [8] = experiment: Number of animals protected out of 4 was evaluated by rotarod toxicity test and was determined 30 min t 30 min after subcutaneous administration of >300 mg/kg; assay type: functional; procedure, shortened: as §3
Mus musculus [9] = experiment: Anticonvulsant activity was evaluated by rotarod toxicity test and was determined 30 min after administration; assay type: organism-based; details: in vivo, 0.5 h; procedure, shortened: as §2
[10] = Anticonvulsant activity was evaluated by rotarod toxicity test after subcutaneous administration; assay type: organism-based; details: mouse, in vivo, sc
Mus musculus [11] = experiment: Anticonvulsant activity was evaluated by maximal electroshock induced convulsion test after subcutaneous administration; assay type: functional; details: sc
Mus musculus [12] = experiment: Number of animals protected out of 4 was evaluated by maximal electroshock induced convulsion test at 30 min after subcutaneous administration of >300 mg/kg; assay type: functional; procedure, shortened: as §3
Mus musculus [13] = experiment: Anticonvulsant activity was evaluated by metrazole-induced convulsion test after subcutaneous administration; assay type: functional; details: sc; procedure, shortened: as §2
[14] = as §1; assay type: organism-based; details: mouse, in vivo, sc
Mus musculus [15] = experiment: Number of animal protected out of 1 was evaluated by metrazole-induced convulsion test at 30 min after subcutaneous administration of 30 mg/kg; assay type: functional; procedure, shortened: as §3
Mus musculus [16] = experiment: Number of animals protected out of 1 was evaluated by maximal electroshock induced convulsion test at 30 min after subcutaneous administration of 300 mg/kg; assay type: functional; procedure, shortened: as §3
[17] = Anticonvulsant activity was evaluated by rotarod toxicity test after subcutaneous administration.; assay type: organism-based; details: mouse, in vivo, sc
Mus musculus [18] = experiment: Anticonvulsant activity was evaluated by maximal electroshock induced convulsion test after subcutaneous administration.; assay type: functional; details: sc

Structure (SMILES)	Activity (Mus sp. [1])	Activity (Mus sp. [2])	Activity (Mus sp. [3])	No. of animals protected (Mus sp. [4])	No. of animals protected (Mus musculus [6])	No. of animals protected (Mus sp. [8])	ED50 (Mus musculus [13])	other results
CCOC(=O)N1CCCC(Cl)(c2ccccc2)C1=O (centres undefined)	>300 mg/kg	> 300 mg/kg	300 mg/kg					
CCOC(=O)N(C)C(=O)C(CC)(OCc1ccccc1)c1ccccc1 (centres undefined)	>300 mg/kg	> 300 mg/kg	>300 mg/kg	0	0			No. of animals protected (Mus musculus [5]): 0
CCCC(C)OC(=O)N1CCCC(O)(c2ccccc2)C1=O (centres undefined)	300 mg/kg	> 300 mg/kg	300 mg/kg	1		0		No. of animals protected (Mus musculus [7]): 1
O=C(CBr)OC1(c2ccccc2)CCCNC1=O (centres undefined)	>300 mg/kg		300 mg/kg					Activity (Mus musculus [9]): > 300 mg/kg
CCOC(=O)N1CCCC(OC)(c2ccccc2)C1=O (centres undefined)	300 mg/kg	> 300 mg/kg	300 mg/kg		1	0	124 mg/kg	TD50 [10]: > 300 mg/kg; ED50 (Mus musculus [11]): 225 mg/kg; No. of animals protected (Mus musculus [12]): 2
COC1(c2ccccc2)CCCNC1=O (centres undefined)	100 mg/kg	300 mg/kg	300 mg/kg	1		4	49.6 mg/kg	No. of animals protected (Mus musculus [7]): 4; ED50 (Mus musculus [11]): 121 mg/kg; TD50 at 0.5 h [14]: 239 mg/kg
CCC(O)(C(=O)NC)c1ccccc1 (centres undefined)	300 mg/kg	> 300 mg/kg	>300 mg/kg	1	0	0		
CCOC(=O)N1CCCC(O)(c2ccccc2)C1=O (centres undefined)	300 mg/kg	> 300 mg/kg	30 mg/kg			0	124 mg/kg	TD50 [10]: 451 mg/kg; No. of animals protected (Mus musculus [15]): 1; No. of animals protected (Mus musculus [16]): 1; ED50 (Mus musculus [11]): 132 mg/kg
O=C1NCCCC1(O)c1ccccc1 (centres undefined)	>300 mg/kg	> 300 mg/kg	>300 mg/kg	0	0	0		
CCOC(=O)N1CCCC(OC(C)=O)(c2ccccc2)C1=O (centres undefined)	>300 mg/kg		>300 mg/kg	0	0	0		Activity (Mus musculus [9]): > 300 mg/kg
CN1CCCC(O)(c2ccccc2)C1=O (centres undefined)	100 mg/kg		300 mg/kg	1		0	128 mg/kg	TD50 [10]: 350 mg/kg; No. of animals protected (Mus musculus [7]): 4; ED50 (Mus musculus [11]): 84.4 mg/kg; Activity (Mus musculus [9]): > 300 mg/kg
CCOC(=O)N1CCCC(OCC2CCCCC2)(c2ccccc2)C1=O (centres undefined)	>300 mg/kg	> 300 mg/kg	>300 mg/kg	0	0	0		
CCOC(=O)N1CCCC(c2ccccc2)C1=O (centres undefined)	>300 mg/kg	> 300 mg/kg	>300 mg/kg	0	0	0		
CCOC(=O)NCCCC(O)(C(=O)OC)c1ccccc1 (centres undefined)	>300 mg/kg	> 300 mg/kg	>300 mg/kg	0	0			No. of animals protected (Mus musculus [5]): 0
CCC(OCc1ccccc1)(C(=O)NC)c1ccccc1 (centres undefined)	>300 mg/kg	> 300 mg/kg	>300 mg/kg	0	0	0		
CCOC(=O)N1CCCC(N)(c2ccccc2)C1=O (centres undefined)	300 mg/kg		300 mg/kg	1	1	4		Activity (Mus musculus [9]): 300 mg/kg
O=C(CCl)N1CCCC(O)(c2ccccc2)C1=O (centres undefined)	>300 mg/kg	> 300 mg/kg	>300 mg/kg					
O=C(CCCl)NCc1ccccc1 [BECLAMIDE]							117 mg/kg	TD50 [10]: 278 mg/kg; ED50 (Mus musculus [11]): 185 mg/kg
CCCC(C)(COC(N)=O)COC(N)=O [MEPROBAMATE]							31.5 mg/kg	ED50 (Mus musculus [11]): 120 mg/kg; TD50 [17]: 125 mg/kg
NC(=O)NC(=O)Cc1ccccc1 [PHENACEMIDE]								ED50 (Mus musculus [18]): 87.3 mg/kg; TD50 [17]: 421 mg/kg
CCCC(CCC)C(=O)O [VALPROIC ACID]							149 mg/kg	
